Results from ChEMBL document CHEMBL3414427, “Structure-activity relationships of 3-O-β-chacotriosyl ursolic acid derivatives as novel H5N1 entry inhibitors” (Eur J Med Chem, 2015).
Calls of active or inactive are those of the source. The rule behind the calls is not given here.

Key:
[1] = Cytotoxicity against MDCK cells; format: cell-based, Canis lupus familiaris; conditions: dog
How it was run: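 MDCK cells (ATCC) grown in DMEM containing glutamine, supplemented with 10% fetal calf serum. CC50 is the mean of three independent assays.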

cells = format: functional, cell-based, Influenza A virus (A/Thailand/Kan353/2004(H5N1)); conditions: Influenza A virus, MDCK, 48 h
[2] = test system: Vesicular stomatitis virus; experiment: Antiviral activity against VSV-G enveloped pseudovirus; format: functional, organism-based
How it was run: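 VSV-G pseudotyped particles (negative control), incubated with compound instead of H5N1 pseudovirus. MDCK cells (ATCC; DMEM with glutamine plus 10% FCS), seeded at 10⁴/well and grown overnight, then infected and incubated a further 48 h. Cells were PBS-washed and lysed, and luciferase activity was read by luminometer after adding substrate.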

[3] = molecular target: Neuraminidase (Influenza A virus) (UniProt A5Z252); experiment: Inhibition of Influenza A virus (H5N1) neuraminidase N1 at 20 microg/ml after 30 mins by fluorescence based assay
How it was run: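 Fluorescence-based kit assay with purified N1-type neuraminidase in detection buffer. Test compound was added, then neuraminidase substrate. Incubated at 37 °C for 30 min; fluorescence read at excitation 340 nm and emission 535 nm.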

Structure (SMILES)	CC50 [1]	IC50 (cells)	inhibition [2]	inhibition [3]
C=C(C)[C@@H]1CC[C@]2(C(=O)OC)CC[C@]3(C)[C@H](CC[C@@H]4[C@@]5(C)CC[C@H](O[C@@H]6O[C@H](CO)[C@@H](O[C@@H]7O[C@@H](C)[C@H](O)[C@@H](O)[C@H]7O)[C@H](O)[C@H]6O[C@@H]6O[C@@H](C)[C@H](O)[C@@H](O)[C@H]6O)C(C)(C)[C@@H]5CC[C@]43C)[C@H]12	33.9 µM	2.08 µM	–	–
CCCCCOC(=O)[C@]12CC[C@@H](C)[C@H](C)[C@H]1C1=CC[C@@H]3[C@@]4(C)CC[C@H](O[C@@H]5O[C@H](CO)[C@@H](O[C@@H]6O[C@@H](C)[C@H](O)[C@@H](O)[C@H]6O)[C@H](O)[C@H]5O[C@@H]5O[C@@H](C)[C@H](O)[C@@H](O)[C@H]5O)C(C)(C)[C@@H]4CC[C@@]3(C)[C@]1(C)CC2	20.1 µM	3.72 µM	–	–
C[C@H]1[C@H](C)CC[C@]2(C(=O)O)CC[C@]3(C)C(=CC[C@@H]4[C@@]5(C)CC[C@H](O[C@@H]6O[C@H](CO)[C@@H](O[C@@H]7O[C@@H](C)[C@H](O)[C@@H](O)[C@H]7O)[C@H](O)[C@H]6O[C@@H]6O[C@@H](C)[C@H](O)[C@@H](O)[C@H]6O)C(C)(C)[C@@H]5CC[C@]43C)[C@H]12	26.2 µM	10.1 µM	–	–
CCOC(=O)[C@]12CC[C@@H](C)[C@H](C)[C@H]1C1=CC[C@@H]3[C@@]4(C)CC[C@H](O[C@@H]5O[C@H](CO)[C@@H](O[C@@H]6O[C@@H](C)[C@H](O)[C@@H](O)[C@H]6O)[C@H](O)[C@H]5O[C@@H]5O[C@@H](C)[C@H](O)[C@@H](O)[C@H]5O)C(C)(C)[C@@H]4CC[C@@]3(C)[C@]1(C)CC2	19.1 µM	1.16 µM	–	–
CNC(=O)[C@]12CC[C@@H](C)[C@H](C)[C@H]1C1=CC[C@@H]3[C@@]4(C)CC[C@H](O[C@@H]5O[C@H](CO)[C@@H](O[C@@H]6O[C@@H](C)[C@H](O)[C@@H](O)[C@H]6O)[C@H](O)[C@H]5O[C@@H]5O[C@@H](C)[C@H](O)[C@@H](O)[C@H]5O)C(C)(C)[C@@H]4CC[C@@]3(C)[C@]1(C)CC2	> 200 µM	22.5 µM	–	–
COC(=O)[C@]12CC[C@@H](C)[C@H](C)[C@H]1C1=CC[C@@H]3[C@@]4(C)CC[C@@H](O[C@@H]5O[C@H](CO)[C@@H](O[C@@H]6O[C@@H](C)[C@H](O)[C@@H](O)[C@H]6O)[C@H](O)[C@H]5O[C@@H]5O[C@@H](C)[C@H](O)[C@@H](O)[C@H]5O)C(C)(C)[C@@H]4CC[C@@]3(C)[C@]1(C)CC2	> 200 µM	1.33 µM	inactive	inactive
COC(=O)[C@]12CC[C@@H](C)[C@H](C)[C@H]1C1=CC(=O)[C@@H]3[C@@]4(C)CC[C@H](O[C@@H]5O[C@H](CO)[C@@H](O[C@@H]6O[C@@H](C)[C@H](O)[C@@H](O)[C@H]6O)[C@H](O)[C@H]5O[C@@H]5O[C@@H](C)[C@H](O)[C@@H](O)[C@H]5O)C(C)(C)[C@@H]4CC[C@@]3(C)[C@]1(C)CC2	38.4 µM	5.68 µM	–	–
CCN(CC)C(=O)[C@]12CC[C@@H](C)[C@H](C)[C@H]1C1=CC[C@@H]3[C@@]4(C)CC[C@H](O[C@@H]5O[C@H](CO)[C@@H](O[C@@H]6O[C@@H](C)[C@H](O)[C@@H](O)[C@H]6O)[C@H](O)[C@H]5O[C@@H]5O[C@@H](C)[C@H](O)[C@@H](O)[C@H]5O)C(C)(C)[C@@H]4CC[C@@]3(C)[C@]1(C)CC2	47 µM	1.41 µM	–	–
O=C(NCCN1CCCCC1)c1cc(F)cc(C(F)(F)F)c1	1480 µM	4.45 µM	–	–
C[C@H]1[C@H](C)CC[C@]2(C(=O)N(C)C)CC[C@]3(C)C(=CC[C@@H]4[C@@]5(C)CC[C@H](O[C@@H]6O[C@H](CO)[C@@H](O[C@@H]7O[C@@H](C)[C@H](O)[C@@H](O)[C@H]7O)[C@H](O)[C@H]6O[C@@H]6O[C@@H](C)[C@H](O)[C@@H](O)[C@H]6O)C(C)(C)[C@@H]5CC[C@]43C)[C@H]12	48.6 µM	0.98 µM	inactive	inactive
C=CCOC(=O)[C@]12CC[C@@H](C)[C@H](C)[C@H]1C1=CC[C@@H]3[C@@]4(C)CC[C@H](O[C@@H]5O[C@H](CO)[C@@H](O[C@@H]6O[C@@H](C)[C@H](O)[C@@H](O)[C@H]6O)[C@H](O)[C@H]5O[C@@H]5O[C@@H](C)[C@H](O)[C@@H](O)[C@H]5O)C(C)(C)[C@@H]4CC[C@@]3(C)[C@]1(C)CC2	21.8 µM	34 µM	–	–
COC(=O)[C@@]1(C)CC[C@]2(C)CC[C@]3(C)C(=CC(=O)[C@@H]4[C@@]5(C)CC[C@H](O[C@@H]6O[C@H](CO)[C@@H](O[C@@H]7O[C@@H](C)[C@H](O)[C@@H](O)[C@H]7O)[C@H](O)[C@H]6O[C@@H]6O[C@@H](C)[C@H](O)[C@@H](O)[C@H]6O)C(C)(C)[C@@H]5CC[C@]43C)[C@@H]2C1	17.1 µM	4.93 µM	–	–
C[C@H]1[C@H](C)CC[C@]2(C(=O)OC3CCCC3)CC[C@]3(C)C(=CC[C@@H]4[C@@]5(C)CC[C@H](O[C@@H]6O[C@H](CO)[C@@H](O[C@@H]7O[C@@H](C)[C@H](O)[C@@H](O)[C@H]7O)[C@H](O)[C@H]6O[C@@H]6O[C@@H](C)[C@H](O)[C@@H](O)[C@H]6O)C(C)(C)[C@@H]5CC[C@]43C)[C@H]12	24.2 µM	4.91 µM	–	–
COC(=O)[C@]12CCC(C)(C)C[C@H]1C1=CC[C@@H]3[C@@]4(C)CC[C@H](O[C@@H]5O[C@H](CO)[C@@H](O[C@@H]6O[C@@H](C)[C@H](O)[C@@H](O)[C@H]6O)[C@H](O)[C@H]5O[C@@H]5O[C@@H](C)[C@H](O)[C@@H](O)[C@H]5O)C(C)(C)[C@@H]4CC[C@@]3(C)[C@]1(C)CC2	16.9 µM	3.74 µM	–	–
COC(=O)[C@]12CC[C@@H](C)[C@H](C)[C@H]1C1=CC[C@@H]3[C@@]4(C)CC[C@H](O[C@@H]5O[C@H](CO)[C@@H](O[C@@H]6O[C@@H](C)[C@H](O)[C@@H](O)[C@H]6O)[C@H](O)[C@H]5O[C@@H]5O[C@@H](C)[C@H](O)[C@@H](O)[C@H]5O)C(C)(C)[C@@H]4CC[C@@]3(C)[C@]1(C)CC2	13 µM	1.02 µM	inactive	inactive
CCCOC(=O)[C@]12CC[C@@H](C)[C@H](C)[C@H]1C1=CC[C@@H]3[C@@]4(C)CC[C@H](O[C@@H]5O[C@H](CO)[C@@H](O[C@@H]6O[C@@H](C)[C@H](O)[C@@H](O)[C@H]6O)[C@H](O)[C@H]5O[C@@H]5O[C@@H](C)[C@H](O)[C@@H](O)[C@H]5O)C(C)(C)[C@@H]4CC[C@@]3(C)[C@]1(C)CC2	19.2 µM	2.3 µM	–	–
